Consider six compounds from ChEMBL document CHEMBL4041548, “Ester Prodrugs of IHVR-19029 with Enhanced Oral Exposure and Prevention of Gastrointestinal Glucosidase Interaction” (ACS Med Chem Lett, 2017).

Series [1] can be described thus: Inhibition of endoplasmic reticulum alpha-glucosidase in HEK293 cells infected with DENV assessed as reduction in viral infection. In kind it is cell-based. The conditions noted are these: Homo sapiens.
The subject of series [2] is Liver. As to the kind of experiment: Half life in pooled mouse liver microsomes at 200 uM by LC-MS/MS analysis. Particulars: microsomes, 200 µM. In kind it is ADME, microsome. A digest of the protocol: (§1)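 Prodrugs or parent incubated in pooled human or mouse liver microsomes for up to 60 min, with or without cofactor. Percent remaining and percent conversion to the parent were measured.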

Series [3] is described as follows: Metabolic stability in mouse intestinal S9 fraction assessed as parent compound level at 200 uM measured after 1 hr in presence or absence of NADPH by LC-MS/MS analysis. In kind it is ADME, Intestine. Particulars: read-out: Stability. The gist of the method: (§2)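 Compounds incubated with intestinal S9 fraction for 1 h. Percent prodrug remaining and percent conversion to the parent were measured.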

The nature of series [4]: Tmax in BALB/c mouse at 25 mg/kg, po administered as single dose by LC-MS/MS analysis. Particulars: in vivo. In kind it is ADME, organism-based. The gist of the method:
(§3)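 Male BALB/c mice dosed with the prodrugs or the parent orally (25 or 100 mg/kg) or intravenously (5 mg/kg). The parent compound was quantified in plasma and PK parameters were derived from it. The first sampling point was 5 min post-dose, and prodrugs were tracked up to 4 h.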

A short description of series [5]: Inhibition of pig liver endoplasmic reticulum alpha glucosidase-1 using 4-methylumbelliferyl-alpha-D-glucoside as substrate measured after 90 mins by fluorescence analysis. Also on record: species or system Sus scrofa.
Series [6] is described as follows: Half life in BALB/c mouse at 100 mg/kg, po administered as single dose by LC-MS/MS analysis. In kind it is ADME, organism-based. Particulars: in vivo. The gist of the method:
as §3

Series [7] concerns Mus musculus. Put plainly: AUC(0 to infinity) in BALB/c mouse at 25 mg/kg, po administered as single dose by LC-MS/MS analysis. In kind it is ADME, organism-based. Also noted: dose 25 mg/kg, time infinity, route oral. The conditions noted are these: in vivo.
Series [8] in a line: Cmax in BALB/c mouse at 5 mg/kg, iv as bolus administration by LC-MS/MS analysis. In kind it is ADME, organism-based. Also noted: dose 5 mg/kg, route intravenous. Particulars: in vivo. The gist of the method:
as §3

Series [9] can be described thus: Stability in simulated gastric fluid assessed as parent compound remaining at 5 uM measured after 4 hrs by LC-MS/MS analysis. A digest of the protocol:
(§4)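 Chemical stability assessed by incubation in simulated gastric fluid and simulated intestinal fluid; percent of compound remaining was measured.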

The test system of series [10] is Liver. As to the kind of experiment: Metabolic stability in pooled mouse liver microsomes assessed as parent compound remaining at 200 uM measured after 60 mins by LC-MS/MS analysis. In kind it is ADME, microsome. The conditions noted are these: microsomes, 1 h, 200 µM. A digest of the protocol:
as §1

For another series, the species on record is Bos taurus. Put plainly: Inhibition of endoplasmic reticulum alpha-glucosidase in MDBK cells infected with Bovine Viral Diarrhea virus assessed as reduction in BVDV envelope glycoprotein E2 level at 3 to 100 uM by immunoblot analysis. In kind it is cell-based. The gist of the method:
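MDBK cells infected with BVDV, then treated with various concentrations of the compounds. Cell lysates were run on SDS-PAGE and immunoblotted for the E2 envelope glycoprotein, looking for a mobility shift and lower intensity, with β-actin as internal control.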

The subject of series [11] is Mus musculus. As to the kind of experiment: AUC(0 to infinity) in BALB/c mouse at 5 mg/kg, iv as bolus administration by LC-MS/MS analysis. In kind it is ADME, organism-based. Also on record: dose 5 mg/kg, time infinity, route intravenous. Particulars: in vivo.
A short description of series [12]: Tmax in BALB/c mouse at 100 mg/kg, po administered as single dose by LC-MS/MS analysis. In kind it is ADME, organism-based. The conditions noted are these: in vivo. A digest of the protocol: as §3
The nature of series [13]: Metabolic stability in mouse plasma assessed as parent compound remaining at 5 uM measured after 2 hrs by LC-MS/MS analysis. In kind it is ADME, cell-free. Particulars: read-out: Stability. A digest of the protocol:
(§5)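 Compounds incubated in human or mouse plasma for 2 h. Percent remaining and percent conversion to the parent were determined.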

Series [14] can be described thus: Metabolic stability in human intestinal S9 fraction assessed as parent compound level at 200 uM measured after 1 hr in presence or absence of NADPH by LC-MS/MS analysis. In kind it is ADME, Intestine. The conditions noted are these: read-out: Stability. The gist of the method:
as §2

Series [15] can be described thus: Inhibition of pig liver endoplasmic reticulum alpha glucosidase-2 using 4-methylumbelliferyl-alpha-D-glucoside as substrate measured after 60 mins by fluorescence analysis. Also on record: species or system Sus scrofa.
The test system of series [16] is Liver. Put plainly: Half life in pooled human liver microsomes at 200 uM by LC-MS/MS analysis. In kind it is ADME, microsome. The conditions noted are these: microsomes, 200 µM. The gist of the method: as §1
Series [17] can be described thus: Metabolic stability in pooled mouse liver microsomes assessed as parent compound remaining at 200 uM measured after 60 mins in presence of NADPH and UDPGA by LC-MS/MS analysis. In kind it is ADME, microsome. The conditions noted are these: read-out: Stability. A digest of the protocol:
as §1

The test system of series [18] is Mus musculus. As to the kind of experiment: AUC(0 to infinity) in BALB/c mouse at 100 mg/kg, po administered as single dose by LC-MS/MS analysis. Also noted: dose 100 mg/kg, time infinity, route oral. In kind it is ADME, organism-based. The conditions noted are these: in vivo.
Series [19] concerns Liver. As to the kind of experiment: Metabolic stability in pooled human liver microsomes assessed as parent compound remaining at 200 uM measured after 60 mins by LC-MS/MS analysis. Particulars: microsomes, 1 h, 200 µM. In kind it is ADME, microsome. The gist of the method:
as §1

Series [20] in a line: Cmax in BALB/c mouse at 25 mg/kg, po administered as single dose by LC-MS/MS analysis. In kind it is ADME, organism-based. Also on record: dose 25 mg/kg, route oral. Particulars: in vivo. The gist of the method: as §3
The nature of series [21]: Half life in BALB/c mouse at 25 mg/kg, po administered as single dose by LC-MS/MS analysis. In kind it is ADME, organism-based. Particulars: in vivo. The gist of the method:
as §3

Series [22] is described as follows: Clearance in BALB/c mouse at 5 mg/kg, iv as bolus administration by LC-MS/MS analysis. In kind it is ADME, organism-based. The conditions noted are these: in vivo. The gist of the method: as §3
A short description of series [23]: Metabolic stability in pooled human liver microsomes assessed as parent compound remaining at 200 uM measured after 60 mins in presence of NADPH and UDPGA by LC-MS/MS analysis. In kind it is ADME, microsome. The conditions noted are these: read-out: Stability. The gist of the method:
as §1

Series [24] can be described thus: Volume of distribution at steady state in BALB/c mouse at 5 mg/kg, iv as bolus administration by LC-MS/MS analysis. In kind it is ADME, organism-based. The conditions noted are these: in vivo, read-out: Vdss. The gist of the method: as §3
Series [25] can be described thus: Half life in BALB/c mouse at 5 mg/kg, iv as bolus administration by LC-MS/MS analysis. In kind it is ADME, organism-based. The conditions noted are these: in vivo. A digest of the protocol: as §3
Series [26] can be described thus: Inhibition of endoplasmic reticulum alpha-glucosidase in human Huh7.5 cells infected with DENV assessed as reduction in viral growth by measuring DENV RNA level by qRT-PCR method. In kind it is cell-based. A digest of the protocol: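 Huh7.5 cells infected with dengue virus and treated with a concentration series of the compounds (n = 4). DENV RNA was quantified by qRT-PCR and the EC50 was calculated.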

Series [27] is described as follows: Cmax in BALB/c mouse at 100 mg/kg, po administered as single dose by LC-MS/MS analysis. In kind it is ADME, organism-based. Also noted: dose 100 mg/kg, route oral. The conditions noted are these: in vivo. A digest of the protocol: as §3
Series [28] in a line: Stability in simulated intestinal fluid assessed as parent compound remaining at 5 uM measured after 4 hrs by LC-MS/MS analysis. The gist of the method:
as §4

The nature of series [29]: Metabolic stability in human plasma assessed as parent compound remaining at 5 uM measured after 2 hrs by LC-MS/MS analysis. In kind it is ADME, cell-free. The conditions noted are these: read-out: Stability. A digest of the protocol:
as §5

The source made the active and inactive calls. No cut-off for these calls is given here.

Turning to `OC[C@H]1NC[C@H](O)[C@@H](O)[C@@H]1O` [DUVOGLUSTAT], in series [1], the EC50 was 364 µM.

With `CCCCCCCCCN1C[C@H](O)[C@@H](O)[C@H](O)[C@H]1CO`, the EC50 in series [1] is 7.1 µM.

As for `CCCCN1C[C@H](O)[C@@H](O)[C@H](O)[C@H]1CO` [MIGLUSTAT], in series [1], the EC50 turned out to be 56.4 µM.

Regarding `OC[C@@H]1[C@@H](O)[C@H](O)[C@@H](O)CN1CCCCCCOc1cc(F)ccc1F`, the EC50 in series [1] was 0.5 µM.

On to `CC(C)(C)NC(=O)N(CCCCCCN1C[C@H](O)[C@@H](O)[C@H](O)[C@H]1CO)C1CCCCC1`, for which the results for the t1/2 in the series on Liver [2] and in the series on Liver [16] were 1.57 h and 1.73 h, respectively. The remaining at 1 h, 200 µM in [3] was 76 to 95%; in series [14], 76 to 95%; in series [17] it was 63%; in series [23], 68%. The Tmax was determined as 0.25 h in series [4] and 0.5 h in series [12]. Moreover, the results for the IC50 in series [5] and in [15] were 0.81 µM and 27.8 µM, respectively. The half-life in [6] is 5.46 h; in [21], 5.19 h; in series [25] it was 0.98 h. The AUC in the series with Mus musculus [7] was 150 ng·mL·h; in the series on Mus musculus [11], 1191 ng·mL·h; in the series on Mus musculus [18], 996 ng·mL·h. In addition, the peak concentration (Cmax) was determined as 2840 ng/mL in series [8], 184 ng/mL in series [20] and 915 ng/mL in series [27]. Moreover, the Stability in series [9] was 109%; in the series with Liver [10], 96%; with Liver [19] it was 99%; in [28], 114%. For the same compound, the inhibition entry in the series listed under Bos taurus was “Active”. For the same compound, the remaining at 2 h, 5 µM in series [13] worked out at 93%; in [29], 109%. Moreover, the values for the EC50 in [1] and in series [26] were 1.2 µM and 4.1 µM, respectively. In series [22], the clearance is 70 mL/min/kg. The Vd in series [24] came to 2.13 L/kg.

In the case of `CCC(O)(CC)CCCCCCN1C[C@H](O)[C@@H](O)[C@H](O)[C@H]1CO`, in series [1], the half-maximal effective concentration (EC50) came to 2.2 µM.
